Source: ChEMBL document CHEMBL3758168, “Hybrid triazoles: Design and synthesis as potential dual inhibitor of growth and efflux inhibition in tuberculosis” (Eur J Med Chem, 2016)
Converted amounts (≈) assume the structure as drawn.

Legend:
[1] = tested on: Mycobacterium tuberculosis; experiment: Antibacterial activity against Mycobacterium tuberculosis H37Rv ATCC 27294T assessed as rifampin MIC at 0.25 ug/ml after 7 days by microdilution checkerboard assay; assay type: functional; conditions: 168 h
Method in brief: (§1)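 Two-dimensional checkerboard in H37Rv at 10^5 CFU/ml in MB7H9/OADC. Partner drug (amikacin, EtBr, isoniazid, ofloxacin or rifampin) two-fold serially diluted across columns 3-11. Test compound two-fold serially diluted down rows 2-6. Plates incubated 7 days at 37 °C, then MTT added overnight. […] Run in triplicate.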

[2] = tested on: Mycobacterium tuberculosis; experiment: Antibacterial activity against Mycobacterium tuberculosis H37Rv ATCC 27294T assessed as amikacin MIC at 0.25 ug/ml after 7 days by microdilution checkerboard assay; assay type: functional; conditions: 168 h; method in brief: as §1
[3] = tested on: Mycobacterium tuberculosis; experiment: Antibacterial activity against Mycobacterium tuberculosis H37Rv ATCC 27294T assessed as ofloxacin MIC at 8 ug/ml after 7 days by microdilution checkerboard assay; assay type: functional; conditions: 168 h; method in brief: as §1
[4] = tested on: Mycobacterium tuberculosis; experiment: Antibacterial activity against Mycobacterium tuberculosis H37Rv ATCC 27294T assessed as ethidium bromide MIC at 0.12 ug/ml after 7 days by microdilution checkerboard assay; assay type: functional; conditions: 168 h; method in brief: as §1
[5] = tested on: Mycobacterium tuberculosis; experiment: Antibacterial activity against Mycobacterium tuberculosis H37Rv ATCC 27294T assessed as ofloxacin MIC at 4 ug/ml after 7 days by microdilution checkerboard assay; assay type: functional; conditions: 168 h; method in brief: as §1
[6] = tested on: Mycobacterium tuberculosis; experiment: Antibacterial activity against Mycobacterium tuberculosis H37Rv ATCC 27294T assessed as amikacin MIC at 2 ug/ml after 7 days by microdilution checkerboard assay; assay type: functional; conditions: 168 h; method in brief: as §1
[7] = tested on: Mycobacterium tuberculosis; experiment: Antibacterial activity against Mycobacterium tuberculosis H37Rv ATCC 27294T assessed as isoniazid MIC at 2 ug/ml after 7 days by microdilution checkerboard assay; assay type: functional; conditions: 168 h; method in brief: as §1
[8] = tested on: Mycolicibacterium smegmatis; experiment: Anti-tubercular activity against Mycobacterium smegmatis MC2 155 ATCC 700084 after 3 days by microdilution method; assay type: functional; conditions: MC2 155 ATCC 700084, 72 h
Method in brief: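 M. smegmatis mc2155 grown in MB7H9 + 10% OADC at 37 °C with shaking to OD600 0.8. Inoculum set to 0.5 McFarland, diluted 1:100, and mixed 1:1 with two-fold serial dilutions in MB7H9. Plates incubated 3 days at 37 °C with growth and sterility controls. MIC taken as the lowest concentration with no visible growth.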

[9] = tested on: Mycobacterium tuberculosis; experiment: Antibacterial activity against Mycobacterium tuberculosis H37Rv ATCC 27294T assessed as ethidium bromide MIC at 4 ug/ml after 7 days by microdilution checkerboard assay; assay type: functional; conditions: 168 h; method in brief: as §1
[10] = tested on: Mycobacterium tuberculosis; experiment: Antibacterial activity against Mycobacterium tuberculosis H37Rv ATCC 27294T assessed as rifampin MIC at 0.5 ug/ml after 7 days by microdilution checkerboard assay; assay type: functional; conditions: 168 h
Method in brief: (§2)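 M. tuberculosis H37Rv grown in MB7H9 + 10% OADC at 37 °C to OD600 0.8; plates inoculated at 10^5 CFU/ml. Rifampicin two-fold serially diluted across columns, test compound two-fold diluted down rows (two-dimensional checkerboard). Sealed, 37 °C for seven days, then MTT added and incubated overnight. MIC read as no colour change. Triplicate.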

[11] = tested on: Mycobacterium tuberculosis; experiment: Antibacterial activity against Mycobacterium tuberculosis H37Rv ATCC 27294T assessed as ofloxacin MIC at 0.5 ug/ml after 7 days by microdilution checkerboard assay; assay type: functional; conditions: 168 h; method in brief: as §1
[12] = tested on: Mycobacterium tuberculosis; experiment: Antibacterial activity against Mycobacterium tuberculosis H37Rv ATCC 27294T assessed as rifampin MIC at 0.12 ug/ml after 7 days by microdilution checkerboard assay; assay type: functional; conditions: 168 h; method in brief: as §1
[13] = tested on: Mycobacterium tuberculosis; experiment: Antibacterial activity against Mycobacterium tuberculosis H37Rv ATCC 27294T assessed as rifampin MIC at 2 ug/ml after 7 days by microdilution checkerboard assay; assay type: functional; conditions: 168 h; method in brief: as §2
[14] = tested on: Mycobacterium tuberculosis; experiment: Antibacterial activity against Mycobacterium tuberculosis H37Rv ATCC 27294T assessed as isoniazid MIC at 0.5 ug/ml after 7 days by microdilution checkerboard assay; assay type: functional; conditions: 168 h; method in brief: as §1
[15] = tested on: Mycobacterium tuberculosis; experiment: Antibacterial activity against Mycobacterium tuberculosis H37Rv ATCC 27294T assessed as isoniazid MIC at 0.12 ug/ml after 7 days by microdilution checkerboard assay; assay type: functional; conditions: 168 h; method in brief: as §1
[16] = tested on: Mycobacterium tuberculosis; experiment: Antibacterial activity against Mycobacterium tuberculosis H37Rv ATCC 27294T assessed as ethidium bromide MIC at 0.5 ug/ml after 7 days by microdilution checkerboard assay; assay type: functional; conditions: 168 h; method in brief: as §1
[17] = tested on: Mycobacterium tuberculosis; experiment: Antibacterial activity against Mycobacterium tuberculosis H37Rv ATCC 27294T assessed as isoniazid MIC at 0.25 ug/ml after 7 days by microdilution checkerboard assay; assay type: functional; conditions: 168 h; method in brief: as §1
[18] = tested on: Mycobacterium tuberculosis; experiment: Antibacterial activity against Mycobacterium tuberculosis H37Rv ATCC 27294T assessed as isoniazid MIC at 1 ug/ml after 7 days by microdilution checkerboard assay; assay type: functional; conditions: 168 h; method in brief: as §1
[19] = tested on: Mycobacterium tuberculosis; experiment: Antibacterial activity against Mycobacterium tuberculosis H37Rv ATCC 27294T assessed as ofloxacin MIC at 0.25 ug/ml after 7 days by microdilution checkerboard assay; assay type: functional; conditions: 168 h; method in brief: as §1
[20] = tested on: Mycobacterium tuberculosis; experiment: Antibacterial activity against Mycobacterium tuberculosis H37Rv ATCC 27294T assessed as rifampin MIC at 1 ug/ml after 7 days by microdilution checkerboard assay; assay type: functional; conditions: 168 h; method in brief: as §2
[21] = tested on: Mycobacterium tuberculosis; experiment: Antibacterial activity against Mycobacterium tuberculosis H37Rv ATCC 27294T assessed as ofloxacin MIC at 0.12 ug/ml after 7 days by microdilution checkerboard assay; assay type: functional; conditions: 168 h; method in brief: as §1
[22] = tested on: Mycobacterium tuberculosis; experiment: Antibacterial activity against Mycobacterium tuberculosis H37Rv ATCC 27294T assessed as amikacin MIC at 1 ug/ml after 7 days by microdilution checkerboard assay; assay type: functional; conditions: 168 h; method in brief: as §1
[23] = tested on: Mycobacterium tuberculosis; experiment: Anti-tubercular activity against Mycobacterium tuberculosis H37Rv ATCC 27294T after 7 days by mircodilution method; assay type: functional; conditions: 168 h
Method in brief: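 H37Rv grown static in MB7H9 + 10% OADC at 37 °C to OD600 0.8, then diluted to about 10^5 cells/ml. Mixed 1:1 with two-fold serial dilutions in MB7H9/OADC and incubated 7 days at 37 °C. MTT added to final 2.5% and plates incubated overnight. MIC is the lowest concentration with no colour change. Run in triplicate.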

[24] = tested on: Mycobacterium tuberculosis; experiment: Antibacterial activity against Mycobacterium tuberculosis H37Rv ATCC 27294T assessed as amikacin MIC at 8 ug/ml after 7 days by microdilution checkerboard assay; assay type: functional; conditions: 168 h; method in brief: as §1
[25] = tested on: Mycobacterium tuberculosis; experiment: Antibacterial activity against Mycobacterium tuberculosis H37Rv ATCC 27294T assessed as amikacin MIC at 4 ug/ml after 7 days by microdilution checkerboard assay; assay type: functional; conditions: 168 h; method in brief: as §1
[26] = tested on: Mycobacterium tuberculosis; experiment: Antibacterial activity against Mycobacterium tuberculosis H37Rv ATCC 27294T assessed as ofloxacin MIC at 1 ug/ml after 7 days by microdilution checkerboard assay; assay type: functional; conditions: 168 h; method in brief: as §1
[27] = tested on: Mycobacterium tuberculosis; experiment: Antibacterial activity against Mycobacterium tuberculosis H37Rv ATCC 27294T assessed as ofloxacin MIC at 2 ug/ml after 7 days by microdilution checkerboard assay; assay type: functional; conditions: 168 h; method in brief: as §1
[28] = tested on: Mycobacterium tuberculosis; experiment: Antibacterial activity against Mycobacterium tuberculosis H37Rv ATCC 27294T assessed as amikacin MIC at 0.12 ug/ml after 7 days by microdilution checkerboard assay; assay type: functional; conditions: 168 h; method in brief: as §1
[29] = tested on: Mycobacterium tuberculosis; experiment: Antibacterial activity against Mycobacterium tuberculosis H37Rv ATCC 27294T assessed as rifampin MIC at 8 ug/ml after 7 days by microdilution checkerboard assay; assay type: functional; conditions: 168 h; method in brief: as §2
[30] = tested on: Mycobacterium tuberculosis; experiment: Antibacterial activity against Mycobacterium tuberculosis H37Rv ATCC 27294T assessed as isoniazid MIC at 8 ug/ml after 7 days by microdilution checkerboard assay; assay type: functional; conditions: 168 h; method in brief: as §1
[31] = tested on: Mycobacterium tuberculosis; experiment: Antibacterial activity against Mycobacterium tuberculosis H37Rv ATCC 27294T assessed as ethidium bromide MIC at 0.25 ug/ml after 7 days by microdilution checkerboard assay; assay type: functional; conditions: 168 h; method in brief: as §1
[32] = tested on: Mycobacterium tuberculosis; experiment: Antibacterial activity against Mycobacterium tuberculosis H37Rv ATCC 27294T assessed as ethidium bromide MIC at 8 ug/ml after 7 days by microdilution checkerboard assay; assay type: functional; conditions: 168 h; method in brief: as §1
[33] = Cytotoxicity against human MDM assessed as cell viability after 3 days by Alamar blue dye-based fluorocytometric analysis relative to control; conditions: 72 h
[34] = tested on: Mycobacterium tuberculosis; experiment: Antibacterial activity against Mycobacterium tuberculosis H37Rv ATCC 27294T assessed as amikacin MIC at 0.5 ug/ml after 7 days by microdilution checkerboard assay; assay type: functional; conditions: 168 h; method in brief: as §1
[35] = tested on: Mycobacterium tuberculosis; experiment: Antibacterial activity against Mycobacterium tuberculosis H37Rv ATCC 27294T assessed as ethidium bromide MIC at 2 ug/ml after 7 days by microdilution checkerboard assay; assay type: functional; conditions: 168 h; method in brief: as §1
[36] = tested on: Mycobacterium tuberculosis; experiment: Antibacterial activity against Mycobacterium tuberculosis H37Rv ATCC 27294T assessed as ethidium bromide MIC at 1 ug/ml after 7 days by microdilution checkerboard assay; assay type: functional; conditions: 168 h; method in brief: as §1
[37] = tested on: Mycobacterium tuberculosis; experiment: Antibacterial activity against Mycobacterium tuberculosis H37Rv ATCC 27294T assessed as rifampin MIC at 4 ug/ml after 7 days by microdilution checkerboard assay; assay type: functional; conditions: 168 h; method in brief: as §2
[38] = tested on: Mycobacterium tuberculosis; experiment: Antibacterial activity against Mycobacterium tuberculosis H37Rv ATCC 27294T assessed as isoniazid MIC at 4 ug/ml after 7 days by microdilution checkerboard; assay type: functional; conditions: 168 h; method in brief: as §1

For CSc1ccc2c(c1)N(CCC1CCCCN1C)c1ccccc1S2 (stereo not drawn) [THIORIDAZINE], the MIC [1] was 0.5 µg/mL, the MIC [2] was 1 µg/mL and the MIC [3] was 0.0312 µg/mL. The MIC [4] was 12.5 µg/mL, the MIC [5] was 1 µg/mL and the MIC [6] was 1 µg/mL. The MIC [7] was 0.1 µg/mL, the MIC [8] was 31 µg/mL (≈ 83.7 µM) and the MIC [9] was 1.56 µg/mL. It also gave an MIC [10] of 0.5 µg/mL, an MIC [11] of 1 µg/mL and an MIC [12] of 1 µg/mL. The MIC [13] was 0.5 µg/mL, the MIC [14] was 0.1 µg/mL and the MIC [15] was 0.1 µg/mL. It also gave an MIC [16] of 6.25 µg/mL, an MIC [17] of 0.1 µg/mL and an MIC [18] of 0.1 µg/mL. The MIC [19] was 2 µg/mL, the MIC [20] was 0.5 µg/mL and the MIC [21] was 2 µg/mL. It also gave an MIC [22] of 1 µg/mL, an MIC [23] of 16 µg/mL (≈ 43.2 µM) and an MIC [24] of 0.0312 µg/mL. It also gave an MIC [25] of 0.25 µg/mL, an MIC [26] of 1 µg/mL and an MIC [27] of 1 µg/mL. It also gave an MIC [28] of 1 µg/mL, an MIC [29] of 0.0156 µg/mL and an MIC [30] of 0.00156 µg/mL. It also gave an MIC [31] of 12.5 µg/mL, an MIC [32] of 0.195 µg/mL and an IC50 [33] of 5.5 µg/mL (≈ 14.8 µM). For the same compound, the MIC [34] was 1 µg/mL, the MIC [35] was 3.12 µg/mL and the MIC [36] was 6.25 µg/mL. The MIC [37] was 0.5 µg/mL and the MIC [38] was 0.0125 µg/mL.
